Here are results for one compound from ChEMBL document CHEMBL4177575 (Bioorg Med Chem, 2017).

The term IC50 denotes the midpoint of a concentration-inhibition curve.

Activity calls are given as the source filed them. The rule behind the calls is not given here. Where only a bound is given, the exact number is not on record here.

Assay [1] concerns A549. As to the kind of experiment: Induction of morphological changes in human A549 cells assessed as induction of apoptotic bodies at 1.85 uM incubated for 12 hrs by acridine orange dye based inverted microscopy and fluorescence microscopy. The assay is classed as functional, cell-based. The method in brief: (§1)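 Untreated control included. A549 cells exposed 12 h at 1.85 μM, then single-stained with acridine orange. Nuclei and morphology examined by inverted and fluorescence microscopy.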

Assay [2] deals with A549. As to the kind of experiment: Induction of apoptosis in human A549 cells assessed as viable cell level at 12 uM incubated for 48 hrs by Annexin VFITC and propidium iodide staining based flow cytometry (reference value: 93.27%). The assay is classed as functional. The method in brief: (§2)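 A549 cells seeded in RPMI 1640 and treated 48 h at 3, 6 or 12 µM. Cells then stained with Annexin V-FITC plus propidium iodide, 30 min at 4 °C in the dark, and analysed on a FACS Calibur flow cytometer.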
A general note: In flow cytometry, cells or beads pass a laser one at a time.

Assay [3] has as its system A549. Nature of the assay: Cytotoxicity against human A549 cells assessed as reduction in cell viability incubated for 72 hrs by MTT assay. It counts as functional, cell-based. The method in brief:
(§3)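 Cells grown in MEM with 10% FBS; about 4×10^3 cells per well, pre-incubated 24 h at 37 °C in 5% CO2, then exposed to compound for 72 h. Seven concentrations, threefold serial dilution from 100 ug/mL initial. MTT at 5 µg/mL terminal concentration for 4 h; formazan dissolved in DMSO, absorbance read at 492 nm against 630 nm reference. IC50 is the average of two determinations.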

The subject of assay [4] is A549. Nature of the assay: Induction of apoptosis in human A549 cells assessed as viable cell level at 3 uM incubated for 48 hrs by Annexin VFITC and propidium iodide staining based flow cytometry (reference value: 93.27%). It counts as functional. The procedure, abridged:
as §2

For assay [5], the system named is A549. Nature of the assay: Induction of apoptosis in human A549 cells assessed as early apoptotic cell level at 6 uM incubated for 48 hrs by Annexin VFITC and propidium iodide staining based flow cytometry (reference value: 0.64%). The assay is classed as functional. The method in brief: as §2
Assay [6] concerns the target Serine/threonine-protein kinase B-raf (Homo sapiens, UniProt P15056). Nature of the assay: Inhibition of BRAF (unknown origin) incubated for 10 mins using FAM-labeled peptide and ATP by mobility shift assay.
The subject of assay [7] is A549. Nature of the assay: Induction of morphological changes in human A549 cells assessed as induction of cell shrinking at 1.85 uM incubated for 12 hrs by acridine orange dye based inverted microscopy and fluorescence microscopy. It counts as functional. The procedure, abridged: as §1
The subject of assay [8] is A549. Nature of the assay: Induction of apoptosis in human A549 cells assessed as necrotic cell level at 6 uM incubated for 48 hrs by Annexin VFITC and propidium iodide staining based flow cytometry (reference value: 2.69%). The assay is classed as functional. The procedure, abridged:
as §2

In assay [9] the test system is A549. As to the kind of experiment: Induction of apoptosis in human A549 cells assessed as late apoptotic cell level at 12 uM incubated for 48 hrs by Annexin VFITC and propidium iodide staining based flow cytometry (reference value: 3.4%). The assay is classed as functional. The procedure, abridged: as §2
Assay [10] deals with A549. Nature of the assay: Induction of apoptosis in human A549 cells assessed as early apoptotic cell level at 3 uM incubated for 48 hrs by Annexin VFITC and propidium iodide staining based flow cytometry (reference value: 0.64%). The assay is classed as functional. The procedure, abridged:
as §2

For assay [11], the target named is Vascular endothelial growth factor receptor 2 (Homo sapiens, UniProt P35968). Nature of the assay: Inhibition of VEGFR2 (unknown origin) incubated for 10 mins using FAM-labeled peptide and ATP by mobility shift assay.
The subject of assay [12] is A549. As to the kind of experiment: Induction of apoptosis in human A549 cells assessed as necrotic cell level at 12 uM incubated for 48 hrs by Annexin VFITC and propidium iodide staining based flow cytometry (reference value: 2.69%). It counts as functional. The procedure, abridged:
as §2

Assay [13] deals with A549. As to the kind of experiment: Induction of apoptosis in human A549 cells assessed as late apoptotic cell level at 3 uM incubated for 48 hrs by Annexin VFITC and propidium iodide staining based flow cytometry (reference value: 3.4%). It counts as functional. The procedure, abridged: as §2
The target of assay [14] is Epidermal growth factor receptor (Homo sapiens, UniProt P00533). As to the kind of experiment: Inhibition of EGFR (unknown origin) incubated for 10 mins using FAM-labeled peptide and ATP by mobility shift assay.
Chain of Epidermal growth factor receptor (P00533 whole entry): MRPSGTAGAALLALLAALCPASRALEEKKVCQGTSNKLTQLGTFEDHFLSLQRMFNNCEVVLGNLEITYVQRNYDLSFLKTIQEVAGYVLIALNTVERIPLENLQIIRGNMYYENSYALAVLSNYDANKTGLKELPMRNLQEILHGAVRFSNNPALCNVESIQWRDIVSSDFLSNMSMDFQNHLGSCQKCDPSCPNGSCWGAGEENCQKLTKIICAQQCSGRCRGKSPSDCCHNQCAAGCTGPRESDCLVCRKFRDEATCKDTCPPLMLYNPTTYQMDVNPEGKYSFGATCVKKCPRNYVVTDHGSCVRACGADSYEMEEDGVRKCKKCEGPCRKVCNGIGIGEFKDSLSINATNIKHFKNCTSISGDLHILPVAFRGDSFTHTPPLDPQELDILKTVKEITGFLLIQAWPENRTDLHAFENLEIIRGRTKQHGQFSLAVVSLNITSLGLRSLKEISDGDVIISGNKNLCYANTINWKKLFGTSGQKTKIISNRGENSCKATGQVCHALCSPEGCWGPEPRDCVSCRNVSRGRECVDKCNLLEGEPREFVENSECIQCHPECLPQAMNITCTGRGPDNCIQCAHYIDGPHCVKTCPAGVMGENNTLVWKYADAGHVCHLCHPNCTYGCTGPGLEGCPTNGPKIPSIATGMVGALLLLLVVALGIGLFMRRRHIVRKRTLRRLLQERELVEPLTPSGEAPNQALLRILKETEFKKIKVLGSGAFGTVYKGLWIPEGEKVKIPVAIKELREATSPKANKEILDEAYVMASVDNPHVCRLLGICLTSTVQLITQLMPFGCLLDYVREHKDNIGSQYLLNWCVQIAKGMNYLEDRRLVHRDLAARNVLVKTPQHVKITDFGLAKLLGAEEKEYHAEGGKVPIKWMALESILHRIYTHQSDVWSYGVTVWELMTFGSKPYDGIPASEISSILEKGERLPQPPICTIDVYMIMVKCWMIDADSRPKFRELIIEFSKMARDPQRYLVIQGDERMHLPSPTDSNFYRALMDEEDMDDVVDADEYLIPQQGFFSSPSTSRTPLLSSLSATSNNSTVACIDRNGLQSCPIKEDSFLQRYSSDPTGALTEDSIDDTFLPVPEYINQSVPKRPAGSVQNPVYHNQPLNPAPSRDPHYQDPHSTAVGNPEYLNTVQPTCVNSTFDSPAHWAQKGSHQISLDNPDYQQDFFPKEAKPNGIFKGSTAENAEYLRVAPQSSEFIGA
In assay [15] the test system is MCF7. Nature of the assay: Cytotoxicity against human MCF7 cells assessed as reduction in cell viability incubated for 72 hrs by MTT assay. It counts as functional, cell-based. The method in brief: as §3
Background: Tetrazolium dyes change colour on reduction, which living cells bring about.

Assay [16] deals with Hepatocyte growth factor receptor (Homo sapiens, UniProt P08581). As to the kind of experiment: Inhibition of c-MET (unknown origin) incubated for 10 mins using FAM-labeled peptide and ATP by mobility shift assay. The method in brief: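 Mobility shift assay in 384-well plates. Kinase buffer: 50 mM HEPES pH 7.5, 10 mM MgCl2, 0.0015% Brij-35, 2 mM DTT. Compound, diluted from a 500 μM DMSO stock, preincubated with enzyme 10 min at room temperature. FAM-labelled peptide and ATP then added and the reaction run at 28 °C. Stopped with EDTA-containing buffer and read on Caliper. Inhibition = (max−conversion)/(max−min)×100, with DMSO wells as max and enzyme-free wells as min.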
Chain of Hepatocyte growth factor receptor (P08581 whole entry): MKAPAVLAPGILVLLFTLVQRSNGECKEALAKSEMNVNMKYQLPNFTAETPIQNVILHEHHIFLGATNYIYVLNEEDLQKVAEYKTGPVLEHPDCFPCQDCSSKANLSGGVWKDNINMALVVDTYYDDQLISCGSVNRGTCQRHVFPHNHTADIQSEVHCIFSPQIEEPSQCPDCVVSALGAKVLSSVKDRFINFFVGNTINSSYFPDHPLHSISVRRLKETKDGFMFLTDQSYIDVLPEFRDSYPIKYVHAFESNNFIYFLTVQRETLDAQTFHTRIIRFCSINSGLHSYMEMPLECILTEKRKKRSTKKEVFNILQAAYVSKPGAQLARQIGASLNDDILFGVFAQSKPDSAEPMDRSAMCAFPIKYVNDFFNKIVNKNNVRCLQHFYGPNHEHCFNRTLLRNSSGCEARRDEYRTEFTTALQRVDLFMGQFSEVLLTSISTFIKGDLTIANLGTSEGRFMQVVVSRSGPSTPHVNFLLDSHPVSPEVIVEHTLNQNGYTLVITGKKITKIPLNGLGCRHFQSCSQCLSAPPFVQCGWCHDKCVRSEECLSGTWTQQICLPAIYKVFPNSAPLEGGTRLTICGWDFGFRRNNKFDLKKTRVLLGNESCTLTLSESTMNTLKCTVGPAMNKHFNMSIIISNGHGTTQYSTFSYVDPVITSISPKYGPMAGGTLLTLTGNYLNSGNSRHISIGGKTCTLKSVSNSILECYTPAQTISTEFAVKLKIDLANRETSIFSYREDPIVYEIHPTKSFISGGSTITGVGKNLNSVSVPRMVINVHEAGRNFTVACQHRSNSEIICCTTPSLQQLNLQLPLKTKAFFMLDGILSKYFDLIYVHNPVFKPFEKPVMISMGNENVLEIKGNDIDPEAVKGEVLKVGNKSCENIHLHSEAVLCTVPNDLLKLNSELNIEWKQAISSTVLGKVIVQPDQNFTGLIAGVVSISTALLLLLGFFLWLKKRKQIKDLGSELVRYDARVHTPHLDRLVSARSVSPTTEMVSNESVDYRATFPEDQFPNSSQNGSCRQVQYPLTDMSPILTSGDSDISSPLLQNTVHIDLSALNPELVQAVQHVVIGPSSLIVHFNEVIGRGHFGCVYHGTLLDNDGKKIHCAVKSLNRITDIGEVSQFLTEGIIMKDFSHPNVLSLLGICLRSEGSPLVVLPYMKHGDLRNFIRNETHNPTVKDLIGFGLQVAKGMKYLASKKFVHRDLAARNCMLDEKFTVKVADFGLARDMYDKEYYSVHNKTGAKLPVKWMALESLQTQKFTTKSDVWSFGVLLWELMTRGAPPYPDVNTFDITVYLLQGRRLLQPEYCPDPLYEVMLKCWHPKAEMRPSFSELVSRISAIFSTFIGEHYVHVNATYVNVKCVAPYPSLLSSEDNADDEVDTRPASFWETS

For assay [17], the system named is A549. Nature of the assay: Induction of apoptosis in human A549 cells assessed as viable cell level at 6 uM incubated for 48 hrs by Annexin VFITC and propidium iodide staining based flow cytometry (reference value: 93.27%). It counts as functional. The method in brief:
as §2

Assay [18] has as its system HepG2. As to the kind of experiment: Cytotoxicity against human HepG2 cells assessed as reduction in cell viability incubated for 72 hrs by MTT assay. The assay is classed as functional, cell-based. The following applies: HepG2, 72 h. The method in brief: as §3
Assay [19] concerns A549. As to the kind of experiment: Induction of morphological changes in human A549 cells assessed as induction of chromatin condensation at 1.85 uM incubated for 12 hrs by acridine orange dye based inverted microscopy and fluorescence microscopy. The assay is classed as functional, cell-based. The method in brief:
as §1

For assay [20], the system named is A549. Nature of the assay: Induction of apoptosis in human A549 cells assessed as late apoptotic cell level at 6 uM incubated for 48 hrs by Annexin VFITC and propidium iodide staining based flow cytometry (reference value: 3.4%). It counts as functional. The method in brief:
as §2

Assay [21] concerns the target RAF proto-oncogene serine/threonine-protein kinase (Homo sapiens, UniProt P04049). Nature of the assay: Inhibition of CRAF (unknown origin) incubated for 10 mins using FAM-labeled peptide and ATP by mobility shift assay. The procedure, abridged: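 Mobility shift assay in 384-well plates. Compound, diluted from a 500 μM DMSO stock, preincubated with enzyme 10 min at room temperature. FAM-labelled peptide and ATP then added and the reaction run at 28 °C. Stopped with EDTA-containing buffer and read on Caliper. Inhibition = (max−conversion)/(max−min)×100, with DMSO wells as max and enzyme-free wells as min.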

For assay [22], the system named is A549. Nature of the assay: Induction of apoptosis in human A549 cells assessed as early apoptotic cell level at 12 uM incubated for 48 hrs by Annexin VFITC and propidium iodide staining based flow cytometry (reference value: 0.64%). It counts as functional. The procedure, abridged:
as §2

Chain of RAF proto-oncogene serine/threonine-protein kinase (P04049 whole entry): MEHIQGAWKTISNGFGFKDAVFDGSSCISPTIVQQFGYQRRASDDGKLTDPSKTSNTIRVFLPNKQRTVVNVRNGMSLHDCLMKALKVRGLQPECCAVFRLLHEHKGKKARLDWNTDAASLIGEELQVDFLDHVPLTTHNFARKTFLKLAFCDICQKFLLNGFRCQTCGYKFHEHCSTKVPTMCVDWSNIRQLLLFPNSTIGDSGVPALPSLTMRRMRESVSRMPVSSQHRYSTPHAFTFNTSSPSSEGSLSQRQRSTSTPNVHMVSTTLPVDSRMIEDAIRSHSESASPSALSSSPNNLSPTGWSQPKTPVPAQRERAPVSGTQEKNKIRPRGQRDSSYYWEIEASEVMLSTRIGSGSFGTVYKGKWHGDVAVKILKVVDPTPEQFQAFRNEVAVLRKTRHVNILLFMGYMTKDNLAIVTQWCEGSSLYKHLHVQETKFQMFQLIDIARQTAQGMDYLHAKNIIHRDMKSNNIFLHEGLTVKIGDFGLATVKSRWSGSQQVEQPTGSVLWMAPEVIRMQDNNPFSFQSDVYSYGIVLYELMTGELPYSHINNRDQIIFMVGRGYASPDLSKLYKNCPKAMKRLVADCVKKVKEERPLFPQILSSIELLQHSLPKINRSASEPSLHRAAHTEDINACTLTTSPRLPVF
Chain of Serine/threonine-protein kinase B-raf (P15056 whole entry): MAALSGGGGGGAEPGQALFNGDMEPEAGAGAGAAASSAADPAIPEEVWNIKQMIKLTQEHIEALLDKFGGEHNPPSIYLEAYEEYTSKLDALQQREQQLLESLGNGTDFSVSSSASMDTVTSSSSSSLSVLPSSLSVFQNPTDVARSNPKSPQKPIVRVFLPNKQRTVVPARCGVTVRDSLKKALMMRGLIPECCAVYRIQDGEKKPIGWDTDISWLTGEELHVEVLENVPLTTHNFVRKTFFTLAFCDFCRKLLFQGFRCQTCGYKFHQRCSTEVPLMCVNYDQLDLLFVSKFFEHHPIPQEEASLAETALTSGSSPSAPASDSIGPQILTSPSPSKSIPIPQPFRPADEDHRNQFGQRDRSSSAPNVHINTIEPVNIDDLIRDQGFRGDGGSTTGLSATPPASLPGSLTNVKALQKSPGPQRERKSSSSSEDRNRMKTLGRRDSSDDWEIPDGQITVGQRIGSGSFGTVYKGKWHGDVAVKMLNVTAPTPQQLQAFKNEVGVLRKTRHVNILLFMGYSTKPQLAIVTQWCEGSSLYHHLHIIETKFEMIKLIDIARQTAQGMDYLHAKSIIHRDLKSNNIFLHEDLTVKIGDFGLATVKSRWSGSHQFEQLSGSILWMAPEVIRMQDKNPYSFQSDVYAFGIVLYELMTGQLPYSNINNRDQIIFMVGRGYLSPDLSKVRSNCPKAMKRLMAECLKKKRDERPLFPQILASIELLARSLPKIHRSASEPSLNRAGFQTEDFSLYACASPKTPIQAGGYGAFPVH

As to `CNC(=O)c1cc(Oc2ccc(C3=NNC(c4cccc(Br)c4)C3)cc2)ccn1` (centres undefined), the outcome in [1], in [7] and in [19] was Active. Moreover, the Activity in [2] was 75.55%; in assay [3] it was “Dose-dependent effect”; in assay [4], 88.8%; in assay [5], 7.72%; in assay [8], 1.24%; in assay [9], 10.05%. The Activity in [10] is 2.2%; in assay [12], 2.45%; in [13] it was 4.51%; in assay [15] it was “Dose-dependent effect”; in assay [17] it was 81.93%; in [20], 9.11%. In addition, the Activity in assay [22] is recorded as 11.95%. Moreover, the concentration for half-maximal inhibition (IC50) in [3] (A549, 72 h) was 2840 nM; in assay [6], 3.4 µM; in [11], 560 nM; in assay [14], over 10 µM; in [15] (MCF7, 72 h), 1960 nM; in assay [16], 540 nM. Moreover, the figures for the IC50 in [18] and in [21] were 1850 nM and 7.9 µM, respectively.
